The values below come from ChEMBL document CHEMBL5108089, “Structure-based discovery of potent inhibitors of Axl: design, synthesis, and biological evaluation” (RSC Med Chem, 2022).

Data set [1] concerns the target T1, Tyrosine-protein kinase receptor UFO (Homo sapiens, UniProt P30530).
T1 sequence (P30530 whole entry): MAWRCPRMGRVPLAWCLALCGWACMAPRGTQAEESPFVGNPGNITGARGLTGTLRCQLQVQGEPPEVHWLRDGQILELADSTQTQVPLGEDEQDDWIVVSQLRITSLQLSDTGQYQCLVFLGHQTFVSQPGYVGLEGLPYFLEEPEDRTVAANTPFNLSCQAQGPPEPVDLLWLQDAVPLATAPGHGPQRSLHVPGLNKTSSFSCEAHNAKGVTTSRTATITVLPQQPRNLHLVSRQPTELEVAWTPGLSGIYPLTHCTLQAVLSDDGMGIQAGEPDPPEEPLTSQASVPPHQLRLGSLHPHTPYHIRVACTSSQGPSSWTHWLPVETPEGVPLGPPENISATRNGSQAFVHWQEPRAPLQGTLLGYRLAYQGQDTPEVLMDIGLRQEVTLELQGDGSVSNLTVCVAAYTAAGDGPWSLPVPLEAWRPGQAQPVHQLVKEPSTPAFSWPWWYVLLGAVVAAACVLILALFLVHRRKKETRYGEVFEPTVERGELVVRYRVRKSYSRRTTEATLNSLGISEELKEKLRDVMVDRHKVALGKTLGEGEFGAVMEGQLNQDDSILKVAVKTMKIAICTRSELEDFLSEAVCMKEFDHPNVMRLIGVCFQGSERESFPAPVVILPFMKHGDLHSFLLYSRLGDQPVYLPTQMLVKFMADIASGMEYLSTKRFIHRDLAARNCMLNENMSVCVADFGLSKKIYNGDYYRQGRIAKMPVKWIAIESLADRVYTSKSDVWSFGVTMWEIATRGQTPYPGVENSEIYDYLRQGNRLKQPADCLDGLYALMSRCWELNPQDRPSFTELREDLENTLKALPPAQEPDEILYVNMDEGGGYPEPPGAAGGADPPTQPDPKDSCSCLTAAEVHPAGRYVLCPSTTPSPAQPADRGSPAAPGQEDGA
Kind of data set: Inhibition of human Axl using KKSRGDYMTMQIG as substrate incubated for 40 mins in the presence of [gamma33P]ATP by scintillation counting analysis.

A short description of data set [2]: Metabolic stability in rat liver microsomes assessed as half-life preincubated for 10 mins followed by NADPH addition and measured upto 60 mins by LC-MS/MS analysis. Format: ADME, Microsome. The following applies: time < 70 min. Background: Liver microsomes are vesicles of endoplasmic reticulum, rich in cytochrome P450 enzymes.
Data set [3] in a line: Metabolic stability in rat liver microsomes assessed as intrinsic clearance preincubated for 10 mins followed by NADPH addition and measured upto 60 mins by LC-MS/MS analysis. Format: ADME, Microsome. The conditions noted are these: time < 70 min, read-out: CLH.
Data set [4] can be described thus: AUC (0 to last) in Sprague-Dawley rat at 5 mg/kg, po measured upto 24 hrs by LC-MS/MS analysis. Format: ADME, organism-based. More on the design: dose 5 mg/kg, time < 24 hrs, route po. The following applies: in vivo.
A short description of data set [5]: Cmax in Sprague-Dawley rat at 5 mg/kg, po measured upto 24 hrs by LC-MS/MS analysis. Format: ADME, organism-based. More on the design: dose 5 mg/kg, time < 24 hrs, route po. The conditions noted are these: in vivo.
The nature of data set [6]: Half-life in Sprague-Dawley rat at 5 mg/kg, po measured upto 24 hrs by LC-MS/MS analysis. Format: ADME, organism-based. The following applies: in vivo.
Data set [7] can be described thus: Half-life in Sprague-Dawley rat at 1 mg/kg, iv measured upto 24 hrs by LC-MS/MS analysis. Format: ADME, organism-based. The following applies: in vivo.
Data set [8] has as its system NCI-H226. The data set is described as follows: Antiproliferative activity against human NCI-H226 cells assessed as inhibition of cell growth incubated for 72 hrs by CCK-8 assay. Format: functional. A general note: Tetrazolium dyes change colour on reduction, which living cells bring about.
The test system of data set [9] is A549. Kind of data set: Antiproliferative activity against human A549 cells assessed as inhibition of cell growth incubated for 72 hrs by CCK-8 assay. Format: functional.
The test system of data set [10] is HepG2. Kind of data set: Antiproliferative activity against human HepG2 cells assessed as inhibition of cell growth incubated for 72 hrs by CCK-8 assay. Format: functional.
The subject of data set [11] is A-375. The data set is described as follows: Antiproliferative activity against human A-375 cells assessed as inhibition of cell growth incubated for 72 hrs by CCK-8 assay. Format: functional.
Data set [12] has as its system SNU-16. Kind of data set: Antiproliferative activity against human SNU-16 cells assessed as inhibition of cell growth incubated for 72 hrs by CCK-8 assay. Format: functional. A digest of the protocol:
(§1)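 8000 cells/well. Test compound was serially diluted from a 10 uM top concentration and staurosporine from 1 uM. CC50 and maximum % inhibition are reported.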

In data set [13] the test system is CAL-27. The data set is described as follows: Antiproliferative activity against human CAL-27 cells assessed as inhibition of cell growth incubated for 72 hrs by CCK-8 assay. Format: functional.
Data set [14] has as its system U-87 MG. Kind of data set: Antiproliferative activity against human U87 cells assessed as inhibition of cell growth incubated for 72 hrs by CCK-8 assay. Format: functional, U-87MG ATCC.
For data set [15], the system named is COLO 205. Kind of data set: Antiproliferative activity against human COLO 205 cells assessed as inhibition of cell growth incubated for 72 hrs by CCK-8 assay. Format: functional.
For data set [16], the system named is MV4-11. The data set is described as follows: Antiproliferative activity against human MV4-11 cells assessed as inhibition of cell growth incubated for 72 hrs by CCK-8 assay. Format: functional. A digest of the protocol: as §1
Data set [17] has as its target Aurora kinase A (Homo sapiens) (UniProt O14965). The data set is described as follows: Inhibition of Aurora A (unknown origin) at 1 uM.
Data set [18] addresses Receptor-type tyrosine-protein kinase FLT3 (Homo sapiens) (UniProt P36888). The data set is described as follows: Inhibition of Flt3 (unknown origin) at 1 uM.
The target in data set [19] is Hepatocyte growth factor receptor (Homo sapiens) (UniProt P08581). Kind of data set: Inhibition of Met (unknown origin) at 1 uM relative to control.
The target in data set [20] is Tyrosine-protein kinase TXK (Homo sapiens) (UniProt P42681). The data set is described as follows: Inhibition of Txk (unknown origin) at 1 uM relative to control.

Calls of active or inactive are those of the source. The rule behind the calls is not given here.

Hepatocyte growth factor receptor (Homo sapiens), sequence (P08581 whole entry): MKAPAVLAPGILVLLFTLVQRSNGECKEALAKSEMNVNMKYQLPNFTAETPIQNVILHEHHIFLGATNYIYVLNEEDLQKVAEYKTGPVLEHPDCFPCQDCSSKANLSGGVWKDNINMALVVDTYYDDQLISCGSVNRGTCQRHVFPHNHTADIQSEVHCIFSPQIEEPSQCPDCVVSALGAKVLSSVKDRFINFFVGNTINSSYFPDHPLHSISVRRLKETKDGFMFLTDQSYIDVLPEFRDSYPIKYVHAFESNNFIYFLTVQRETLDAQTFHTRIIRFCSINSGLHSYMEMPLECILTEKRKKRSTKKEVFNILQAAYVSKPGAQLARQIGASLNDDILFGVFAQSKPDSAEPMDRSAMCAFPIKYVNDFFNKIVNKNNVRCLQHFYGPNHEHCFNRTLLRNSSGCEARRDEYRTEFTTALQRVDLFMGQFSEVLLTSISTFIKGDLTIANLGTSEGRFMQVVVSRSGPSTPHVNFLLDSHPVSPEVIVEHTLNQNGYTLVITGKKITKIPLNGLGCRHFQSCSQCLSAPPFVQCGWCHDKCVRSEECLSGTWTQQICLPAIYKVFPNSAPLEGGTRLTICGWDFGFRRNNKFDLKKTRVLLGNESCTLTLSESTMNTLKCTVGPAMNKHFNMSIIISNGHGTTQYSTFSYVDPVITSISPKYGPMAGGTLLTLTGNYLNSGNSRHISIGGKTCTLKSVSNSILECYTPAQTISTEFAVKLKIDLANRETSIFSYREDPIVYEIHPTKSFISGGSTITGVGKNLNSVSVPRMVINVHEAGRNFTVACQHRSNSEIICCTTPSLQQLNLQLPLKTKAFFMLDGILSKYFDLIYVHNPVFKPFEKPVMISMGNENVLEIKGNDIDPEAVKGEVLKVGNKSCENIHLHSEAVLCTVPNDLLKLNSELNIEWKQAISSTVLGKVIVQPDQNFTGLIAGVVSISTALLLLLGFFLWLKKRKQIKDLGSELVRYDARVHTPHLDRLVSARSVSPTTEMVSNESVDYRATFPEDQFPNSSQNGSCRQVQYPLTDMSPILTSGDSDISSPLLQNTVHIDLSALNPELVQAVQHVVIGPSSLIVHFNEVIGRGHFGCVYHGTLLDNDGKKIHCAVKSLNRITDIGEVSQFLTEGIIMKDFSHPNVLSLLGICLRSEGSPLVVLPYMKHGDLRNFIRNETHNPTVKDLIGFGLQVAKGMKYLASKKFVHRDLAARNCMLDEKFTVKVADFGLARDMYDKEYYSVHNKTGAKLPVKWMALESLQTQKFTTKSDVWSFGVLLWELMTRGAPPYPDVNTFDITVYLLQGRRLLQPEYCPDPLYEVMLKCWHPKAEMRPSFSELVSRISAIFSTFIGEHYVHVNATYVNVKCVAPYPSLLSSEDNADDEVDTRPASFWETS
Tyrosine-protein kinase TXK (Homo sapiens), sequence (P42681 whole entry): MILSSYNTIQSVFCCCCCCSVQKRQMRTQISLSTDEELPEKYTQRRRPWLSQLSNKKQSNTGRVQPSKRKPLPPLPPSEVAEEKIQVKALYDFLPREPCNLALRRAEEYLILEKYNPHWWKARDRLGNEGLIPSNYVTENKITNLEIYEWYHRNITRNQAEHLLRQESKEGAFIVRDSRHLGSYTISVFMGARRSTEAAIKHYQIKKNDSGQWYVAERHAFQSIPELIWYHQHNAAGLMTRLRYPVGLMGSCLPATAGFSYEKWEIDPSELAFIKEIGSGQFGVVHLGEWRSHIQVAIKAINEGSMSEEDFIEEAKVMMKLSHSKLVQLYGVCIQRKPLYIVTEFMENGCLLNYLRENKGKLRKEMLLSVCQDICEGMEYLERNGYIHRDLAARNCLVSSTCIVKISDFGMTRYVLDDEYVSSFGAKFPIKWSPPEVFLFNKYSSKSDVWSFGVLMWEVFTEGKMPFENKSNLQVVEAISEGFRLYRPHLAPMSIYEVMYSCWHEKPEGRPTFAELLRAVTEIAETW
Receptor-type tyrosine-protein kinase FLT3 (Homo sapiens), sequence (P36888 whole entry): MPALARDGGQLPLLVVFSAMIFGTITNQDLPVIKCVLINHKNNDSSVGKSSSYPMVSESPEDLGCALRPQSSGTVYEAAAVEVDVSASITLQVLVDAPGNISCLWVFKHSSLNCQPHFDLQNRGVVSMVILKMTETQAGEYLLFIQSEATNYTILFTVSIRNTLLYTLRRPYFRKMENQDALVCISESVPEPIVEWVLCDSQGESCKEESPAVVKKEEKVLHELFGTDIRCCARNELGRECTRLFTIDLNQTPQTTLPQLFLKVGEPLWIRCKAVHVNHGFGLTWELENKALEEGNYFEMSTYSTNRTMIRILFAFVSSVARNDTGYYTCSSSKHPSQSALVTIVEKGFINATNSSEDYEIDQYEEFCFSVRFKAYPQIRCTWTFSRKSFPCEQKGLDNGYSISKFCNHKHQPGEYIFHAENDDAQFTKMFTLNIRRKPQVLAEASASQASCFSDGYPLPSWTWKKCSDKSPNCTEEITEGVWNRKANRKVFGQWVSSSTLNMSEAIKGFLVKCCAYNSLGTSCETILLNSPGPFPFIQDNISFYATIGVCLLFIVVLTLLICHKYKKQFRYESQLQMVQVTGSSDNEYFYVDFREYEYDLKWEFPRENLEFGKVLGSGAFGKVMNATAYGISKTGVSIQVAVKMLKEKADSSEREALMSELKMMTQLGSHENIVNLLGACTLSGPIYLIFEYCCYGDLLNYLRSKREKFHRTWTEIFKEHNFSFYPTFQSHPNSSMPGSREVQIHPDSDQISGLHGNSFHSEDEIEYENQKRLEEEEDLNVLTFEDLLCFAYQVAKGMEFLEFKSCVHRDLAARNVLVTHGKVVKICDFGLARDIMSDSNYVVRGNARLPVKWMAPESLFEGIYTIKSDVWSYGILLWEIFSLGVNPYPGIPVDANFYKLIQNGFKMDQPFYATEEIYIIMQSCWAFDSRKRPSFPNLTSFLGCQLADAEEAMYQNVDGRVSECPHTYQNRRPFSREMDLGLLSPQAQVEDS
Aurora kinase A (Homo sapiens), sequence (O14965 whole entry): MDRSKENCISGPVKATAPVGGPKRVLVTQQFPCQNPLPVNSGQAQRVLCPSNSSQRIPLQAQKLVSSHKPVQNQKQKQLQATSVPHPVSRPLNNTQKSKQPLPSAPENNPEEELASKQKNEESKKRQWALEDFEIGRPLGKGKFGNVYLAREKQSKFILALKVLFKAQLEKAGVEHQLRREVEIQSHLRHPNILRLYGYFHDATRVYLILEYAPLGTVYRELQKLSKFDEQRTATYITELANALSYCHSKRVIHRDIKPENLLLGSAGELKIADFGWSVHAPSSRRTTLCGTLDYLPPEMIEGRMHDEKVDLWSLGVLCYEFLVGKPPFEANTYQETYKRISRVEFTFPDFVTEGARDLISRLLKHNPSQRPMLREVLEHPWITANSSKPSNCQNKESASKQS

As for `CC(C)n1cnc(-c2ccccc2Nc2nc(Nc3ccc(N(C)C4CCN(C)CC4)cc3)ncc2Cl)n1`, the IC50 in data set [1] came out at 5 nM. Also, the half-life in [2] was 28.3 min; in data set [6], 387 min; in data set [7], 396 min. For the same compound, the CLint scaled in data set [3] was 87.7 mL/min/kg. In data set [4], this compound registered an AUClast of 1180 ng·h/mL. Moreover, the peak level in data set [5] (Cmax) was 83.9 ng/mL. Besides, the CC50 in [8] amounted to 1240 nM; in data set [9] it was 293 nM; in data set [10], 352 nM; in data set [11] it was 23.9 µM; in data set [12] it was 149 nM; in data set [13], 107 nM. In addition, the half-maximal cytotoxic concentration (CC50) in [14] worked out at 3.01 µM; in data set [15], 350 nM; in data set [16] it was 66 nM. Also, the inhibition result in data set [17] and in data set [18] was “Active” throughout. The inhibition in data set [19] and in data set [20] was 70% in each case.

As usually defined, the IC50 is the concentration needed to halve the response being measured. Usually half-life stands for the time in which the quantity being followed falls by half. One may read the Cmax as the peak of the concentration-time curve. For orientation: CC50 means the concentration that lowers cell viability or growth by half. As usually defined, the inhibition is the change of the read-out against control, counted positive when it falls.
